Data on 12 compounds can be found in ChEMBL document CHEMBL1123183, “Synthesis and antiviral properties of 5-(2-substituted vinyl)-6-aza-2'-deoxyuridines” (1986).

What all share (format): functional
Settings in all cases: Chlorocebus sabaeus, read-out: ID50 (the source's name)

Assay [1] deals with Vero. The assay is described as follows: In vitro antiviral activity against HSV-2(strain 196) in Vero cells. In outline:
(§1)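 Plaque reduction in confluent Vero monolayers infected with 30-40 PFU of HSV-1 (strain HFEM) or HSV-2 (strain 196), then 1 h at 37 °C. Overlay of maintenance medium with 0.75% carboxymethylcellulose and a range of compound concentrations, then 2 days at 37 °C. Cells fixed and stained, plaques counted. ID50 is the concentration giving 50% plaque inhibition.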

Assay [2] relates to Vero. Put plainly: In vitro antiviral activity against HSV-1(strain HFEM) in Vero cells. A digest of the protocol: as §1
Assay [3] has as its system Vero. The assay is described as follows: Cytotoxicity was measured by determining the incorporation of [methyl-3H]thymidine into DNA of Vero cells. A digest of the protocol:
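Subconfluent Vero monolayers overlaid with maintenance medium holding 1 μCi/mL [methyl-3H]thymidine plus a range of nucleoside concentrations. Incubated 18 h at 37 °C. DNA synthesis read as label in acid-precipitable material. ID50 is the concentration giving 50% reduction of thymidine incorporation.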

Structures are written as SMILES. In brackets after ≈: the same amount, converted by molar mass.

In the case of `O=c1[nH]c(=O)n(C2C[C@@H](O)[C@@H](CO)O2)nc1-c1ccoc1` (stereo partly drawn), the IC50 in the assay with Vero [1] amounted to 39 µg/mL (≈ 132 µM); in the assay on Vero [2] it was 42 µg/mL (≈ 142 µM); with Vero [3], 45 µg/mL (≈ 152 µM).

On to `O=c1[nH]c(=O)n(C2C[C@@H](O)[C@@H](CO)O2)nc1C=C(Br)Br` (stereo partly drawn), for which the IC50 in the assay on Vero [1] is 100 µg/mL (≈ 242 µM); with Vero [2] it was 100 µg/mL (≈ 242 µM); in the assay on Vero [3] it was > 500 µg/mL.

For `COC(=O)/C=C/c1nn(C2C[C@@H](O)[C@@H](CO)O2)c(=O)[nH]c1=O` (stereo partly drawn), the IC50 in the assay with Vero [2] and in the assay with Vero [3] was > 500 µg/mL throughout.

As to `O=c1[nH]c(=O)n(C2C[C@@H](O)[C@@H](CO)O2)nc1CC(F)(F)F` (stereo partly drawn), the results for the IC50 with Vero [1], in the assay with Vero [2] and with Vero [3] were > 250 µg/mL, > 250 µg/mL and > 500 µg/mL, respectively.

Take `CS/C=C/c1nn(C2C[C@@H](O)[C@@H](CO)O2)c(=O)[nH]c1=O` (stereo partly drawn): the IC50 in the assay with Vero [1] was > 250 µg/mL; in the assay on Vero [2] it was > 250 µg/mL; with Vero [3] it was 420 µg/mL (≈ 1390 µM).

Consider `O=C(O)/C=C/c1nn(C2C[C@@H](O)[C@@H](CO)O2)c(=O)[nH]c1=O` (stereo partly drawn), for which the results for the IC50 in the assay with Vero [2] and in the assay on Vero [3] were > 250 µg/mL and > 500 µg/mL, respectively.

With `O=c1[nH]c(=O)n(C2C[C@@H](O)[C@@H](CO)O2)nc1/C=C/Cl` (stereo partly drawn), the IC50 with Vero [1] is 215 µg/mL (≈ 742 µM); with Vero [2], 20 µg/mL (≈ 69 µM); in the assay on Vero [3] it was > 500 µg/mL.

For `O=c1[nH]c(=O)n(C2C[C@@H](O)[C@@H](CO)O2)nc1/C=C/Br` (stereo partly drawn), the IC50 in the assay with Vero [1] was found to be 190 µg/mL (≈ 569 µM); with Vero [2], 8 µg/mL (≈ 23.9 µM); with Vero [3] it was 355 µg/mL (≈ 1060 µM).

With `O=Cc1nn(C2C[C@@H](O)[C@@H](CO)O2)c(=O)[nH]c1=O` (stereo partly drawn), the IC50 is > 500 µg/mL in the assay with Vero [2] and 180 µg/mL (≈ 700 µM) in the assay with Vero [3].

Take `COC(F)(F)Cc1nn(C2C[C@@H](O)[C@@H](CO)O2)c(=O)[nH]c1=O` (stereo partly drawn): the IC50 in the assay with Vero [1] is > 250 µg/mL; in the assay with Vero [2], 82 µg/mL (≈ 254 µM); in the assay on Vero [3] it was > 500 µg/mL.

For `O=c1[nH]c(=O)n(C2C[C@@H](O)[C@@H](CO)O2)nc1/C=C(\F)Br` (stereo partly drawn), the IC50 with Vero [1] was > 250 µg/mL; in the assay on Vero [2], > 250 µg/mL; in the assay on Vero [3], > 500 µg/mL.

For `O=c1[nH]c(=O)n([C@H]2C[C@H](O)[C@@H](CO)O2)cc1/C=C/Br` [BRIVUDINE], the IC50 with Vero [1] amounted to 1.6 µg/mL (≈ 4.8 µM); in the assay on Vero [2], 0.015 µg/mL (≈ 0.045 µM); in the assay with Vero [3], 50 µg/mL (≈ 150 µM).
